Measured values published in ChEMBL document CHEMBL1143746, “Synthesis and biological evaluation of sulfonylhydrazone-substituted imidazo[1,2-a]pyridines as novel PI3 kinase p110alpha inhibitors” (Bioorg Med Chem, 2007).

Assays:
[1] = tested on: A-375; assay: Inhibition of serum-induced proliferation of human A375 cells; format: functional, cell-based
Method in brief: (§1)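 Cells were grown in DMEM with 10% FBS and penicillin/streptomycin and seeded at 1 × 10⁴ per well onto pre-spotted compound. After 46 h, Alamar blue was added. Fluorescence (ex 544/em 590 nm) was read 2 h later.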

[2] = target: Phosphatidylinositol 4,5-bisphosphate 3-kinase catalytic subunit alpha isoform (Bos taurus, UniProt P32871); assay: Inhibition of GST-tagged bovine p110-alpha expressed in SF9/Baculovirus system by SPA
Phosphatidylinositol 4,5-bisphosphate 3-kinase catalytic subunit alpha isoform, sequence (P32871 whole entry, canonical isoform): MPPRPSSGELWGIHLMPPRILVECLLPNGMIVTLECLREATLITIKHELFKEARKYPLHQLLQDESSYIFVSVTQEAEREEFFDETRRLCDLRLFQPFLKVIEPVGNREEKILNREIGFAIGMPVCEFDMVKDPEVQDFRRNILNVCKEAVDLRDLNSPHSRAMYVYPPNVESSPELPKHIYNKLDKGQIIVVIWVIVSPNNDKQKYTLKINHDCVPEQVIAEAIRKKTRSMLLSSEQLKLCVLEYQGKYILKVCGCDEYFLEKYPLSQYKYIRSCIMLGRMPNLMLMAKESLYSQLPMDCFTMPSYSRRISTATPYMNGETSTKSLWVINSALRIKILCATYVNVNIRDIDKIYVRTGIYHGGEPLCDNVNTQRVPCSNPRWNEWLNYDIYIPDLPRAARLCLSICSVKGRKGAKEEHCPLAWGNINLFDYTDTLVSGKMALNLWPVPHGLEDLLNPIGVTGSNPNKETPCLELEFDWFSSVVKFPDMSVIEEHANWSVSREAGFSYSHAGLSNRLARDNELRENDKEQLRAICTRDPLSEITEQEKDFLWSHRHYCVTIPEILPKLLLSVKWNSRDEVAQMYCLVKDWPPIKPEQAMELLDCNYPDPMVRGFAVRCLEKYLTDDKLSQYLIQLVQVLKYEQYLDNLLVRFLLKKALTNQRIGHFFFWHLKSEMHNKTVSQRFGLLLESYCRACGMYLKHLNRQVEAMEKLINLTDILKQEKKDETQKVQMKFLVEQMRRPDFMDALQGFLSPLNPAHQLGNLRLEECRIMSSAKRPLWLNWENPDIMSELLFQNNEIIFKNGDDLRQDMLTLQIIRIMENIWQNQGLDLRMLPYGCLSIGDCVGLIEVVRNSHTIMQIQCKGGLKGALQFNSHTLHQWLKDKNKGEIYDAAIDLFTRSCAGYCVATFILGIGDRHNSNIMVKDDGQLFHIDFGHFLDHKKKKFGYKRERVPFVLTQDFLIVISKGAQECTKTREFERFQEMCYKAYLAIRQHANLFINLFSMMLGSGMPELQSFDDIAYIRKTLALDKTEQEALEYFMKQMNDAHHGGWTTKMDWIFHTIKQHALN

[3] = tested on: A549; assay: Inhibition of serum-induced proliferation of human A549 cells; format: functional, cell-based; method in brief: as §1
[4] = target: Phosphatidylinositol 4,5-bisphosphate 3-kinase catalytic subunit gamma isoform (Homo sapiens, UniProt P48736); assay: Inhibition of His-tagged human p110gamma expressed in SF9/Baculovirus system by SPA
Phosphatidylinositol 4,5-bisphosphate 3-kinase catalytic subunit gamma isoform, sequence (P48736 whole entry, canonical isoform): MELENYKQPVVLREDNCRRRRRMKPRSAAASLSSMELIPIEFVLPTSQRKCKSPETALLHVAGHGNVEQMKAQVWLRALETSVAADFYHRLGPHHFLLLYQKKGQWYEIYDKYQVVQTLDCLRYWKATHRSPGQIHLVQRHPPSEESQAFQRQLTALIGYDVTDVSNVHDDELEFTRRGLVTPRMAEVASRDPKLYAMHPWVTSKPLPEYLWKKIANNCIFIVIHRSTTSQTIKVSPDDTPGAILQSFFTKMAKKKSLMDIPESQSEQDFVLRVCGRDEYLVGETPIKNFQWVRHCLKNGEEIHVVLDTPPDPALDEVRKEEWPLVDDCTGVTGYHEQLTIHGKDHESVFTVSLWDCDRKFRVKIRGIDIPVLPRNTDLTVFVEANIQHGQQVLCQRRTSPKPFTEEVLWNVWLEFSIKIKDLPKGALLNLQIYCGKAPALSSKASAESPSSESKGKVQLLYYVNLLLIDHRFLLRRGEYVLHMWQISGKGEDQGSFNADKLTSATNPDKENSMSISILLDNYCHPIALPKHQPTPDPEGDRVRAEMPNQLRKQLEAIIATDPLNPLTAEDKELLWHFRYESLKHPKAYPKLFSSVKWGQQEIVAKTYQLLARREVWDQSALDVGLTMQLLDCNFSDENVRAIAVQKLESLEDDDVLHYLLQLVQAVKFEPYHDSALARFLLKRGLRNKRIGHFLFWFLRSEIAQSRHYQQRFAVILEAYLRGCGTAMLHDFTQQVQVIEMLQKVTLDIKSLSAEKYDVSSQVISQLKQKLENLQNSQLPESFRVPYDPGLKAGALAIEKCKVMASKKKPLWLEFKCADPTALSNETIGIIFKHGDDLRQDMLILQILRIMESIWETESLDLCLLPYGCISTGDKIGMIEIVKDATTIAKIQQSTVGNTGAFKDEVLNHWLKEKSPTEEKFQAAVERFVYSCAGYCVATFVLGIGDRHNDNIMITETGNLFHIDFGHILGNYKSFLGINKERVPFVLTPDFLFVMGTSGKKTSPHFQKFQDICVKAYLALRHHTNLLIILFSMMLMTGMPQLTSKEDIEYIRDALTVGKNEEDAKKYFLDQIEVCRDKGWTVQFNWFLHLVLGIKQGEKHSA

[5] = tested on: MCF7; assay: Inhibition of serum-induced proliferation of human adriamycin-resistant MCF7 cells; format: functional, cell-based
[6] = target: Phosphatidylinositol 4-phosphate 3-kinase C2 domain-containing subunit beta (Homo sapiens, UniProt O00750); assay: Inhibition of glu-tagged PI3K C2-beta expressed in SF9/Baculovirus system by SPA
Phosphatidylinositol 4-phosphate 3-kinase C2 domain-containing subunit beta, sequence (O00750 whole entry, the tested form may be a part): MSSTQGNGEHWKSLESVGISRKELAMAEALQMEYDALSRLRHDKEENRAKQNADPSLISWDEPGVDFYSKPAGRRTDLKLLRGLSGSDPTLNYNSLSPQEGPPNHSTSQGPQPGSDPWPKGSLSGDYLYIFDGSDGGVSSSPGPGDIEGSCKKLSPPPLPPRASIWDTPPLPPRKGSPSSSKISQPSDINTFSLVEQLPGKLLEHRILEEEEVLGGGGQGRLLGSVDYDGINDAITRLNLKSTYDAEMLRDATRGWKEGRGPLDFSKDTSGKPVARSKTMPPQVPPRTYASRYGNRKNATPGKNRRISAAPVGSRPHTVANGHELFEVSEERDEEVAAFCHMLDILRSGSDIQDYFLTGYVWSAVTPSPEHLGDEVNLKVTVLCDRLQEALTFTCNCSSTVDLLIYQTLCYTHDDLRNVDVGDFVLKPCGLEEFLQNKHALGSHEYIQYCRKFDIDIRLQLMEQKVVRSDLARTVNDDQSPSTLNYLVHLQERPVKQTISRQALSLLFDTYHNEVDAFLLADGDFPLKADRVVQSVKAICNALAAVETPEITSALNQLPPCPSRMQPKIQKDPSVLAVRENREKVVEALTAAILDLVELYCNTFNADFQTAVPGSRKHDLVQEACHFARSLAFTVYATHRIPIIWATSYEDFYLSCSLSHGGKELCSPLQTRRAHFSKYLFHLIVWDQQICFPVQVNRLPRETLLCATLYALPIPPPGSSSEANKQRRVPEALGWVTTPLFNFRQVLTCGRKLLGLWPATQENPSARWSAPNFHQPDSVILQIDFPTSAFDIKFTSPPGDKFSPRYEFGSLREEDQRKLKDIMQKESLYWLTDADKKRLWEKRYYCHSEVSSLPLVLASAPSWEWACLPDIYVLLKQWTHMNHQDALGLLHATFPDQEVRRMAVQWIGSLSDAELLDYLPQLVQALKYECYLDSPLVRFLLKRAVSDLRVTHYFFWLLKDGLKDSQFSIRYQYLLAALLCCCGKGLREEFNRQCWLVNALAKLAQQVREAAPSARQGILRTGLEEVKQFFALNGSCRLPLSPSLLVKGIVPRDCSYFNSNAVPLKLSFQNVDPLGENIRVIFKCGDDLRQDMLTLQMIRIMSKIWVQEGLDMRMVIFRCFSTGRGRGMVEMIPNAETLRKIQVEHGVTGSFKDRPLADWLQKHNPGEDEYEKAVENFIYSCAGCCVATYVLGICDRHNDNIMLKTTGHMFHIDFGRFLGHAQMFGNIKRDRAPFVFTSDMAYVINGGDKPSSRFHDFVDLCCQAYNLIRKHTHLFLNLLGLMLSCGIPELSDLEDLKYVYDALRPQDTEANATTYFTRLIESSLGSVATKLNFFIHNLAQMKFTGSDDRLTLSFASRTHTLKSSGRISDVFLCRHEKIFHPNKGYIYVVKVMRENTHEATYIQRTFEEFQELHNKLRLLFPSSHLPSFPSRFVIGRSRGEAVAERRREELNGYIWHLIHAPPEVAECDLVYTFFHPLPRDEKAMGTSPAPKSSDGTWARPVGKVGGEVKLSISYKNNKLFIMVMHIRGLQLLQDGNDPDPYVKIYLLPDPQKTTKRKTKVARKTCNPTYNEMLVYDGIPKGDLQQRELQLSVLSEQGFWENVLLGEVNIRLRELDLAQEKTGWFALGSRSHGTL

[7] = tested on: HeLa; assay: Inhibition of serum-induced proliferation of human HeLa cells; format: functional, cell-based; method in brief: as §1
[8] = tested on: MCF7; assay: Inhibition of serum-induced proliferation of human MCF7 cells; format: functional, cell-based
[9] = tested on: HeLa; assay: Suppression of tumor growth in human HeLa cell xenografted BALB/c nude mouse at 50 mg/kg/day, ip after 2 weeks; format: functional; conditions: route intraperitoneal
Method in brief: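 Female Balb/c-nu/nu mice, five per group, received 5 × 10⁶ HeLa cells subcutaneously in the hind quarters. Once tumors reached about 100 mm³, the compound was given i.p. at 50 mg/kg daily for 2 weeks. Tumor growth was compared with vehicle, and body weight was monitored.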

SMILES	IC50 [1] [µM]	IC50 [2] [µM]	also measured
Cc1ccc([N+](=O)[O-])cc1S(=O)(=O)n1ccc(-c2c(C)nc3ccc(Br)cn23)n1	0.73		
C/C(=N\NS(=O)(=O)c1cc([N+](=O)[O-])ccc1C)c1cnc2ccc(Br)cn12	12	0.017	
Cc1ccc([N+](=O)[O-])cc1S(=O)(=O)N/N=C/c1cnc2ccc(Br)cn12	9	0.021	
C/C(=N\N(C)S(=O)(=O)c1cc([N+](=O)[O-])ccc1C)c1cnc2ccc(Br)cn12	20	0.081	
C/C(=N\N(C)S(=O)(=O)c1cc([N+](=O)[O-])ccc1C)c1c(C)nc2ccc(Br)cn12		0.17	
C/C(=N\NS(=O)(=O)c1cc([N+](=O)[O-])ccc1C)c1c(C)nc2ccc(Br)cn12		0.4	
Cc1nc2ccccn2c1-c1ccn(S(=O)(=O)c2ccc(F)cc2)n1	23		
CCOC(=O)c1ccc2ncc(/C=N/N(C)S(=O)(=O)c3cc([N+](=O)[O-])ccc3C)n2c1	9.35	0.34	
Cc1ccc([N+](=O)[O-])cc1S(=O)(=O)N(C)/N=C/c1cnc2ccc(C(N)=O)cn12	8.96	0.78	
O=c1cc(N2CCOCC2)oc2c(-c3ccccc3)cccc12 [LY-294002]	8.4		

Second part, led by results:

IC50 [1] [µM]	IC50 [2] [µM]	SMILES	also measured
0.18	0.0053	Cc1ccc([N+](=O)[O-])cc1S(=O)(=O)N(C)/N=C/c1cnc2ccc(F)cn12	
0.056	0.00077	Cc1ccc([N+](=O)[O-])cc1S(=O)(=O)N(C)/N=C/c1cnc2ccc(Cl)cn12	
0.09	0.014	Cc1ccc([N+](=O)[O-])cc1S(=O)(=O)N(C)/N=C/c1cnc2ccc(C(F)(F)F)cn12	
0.033	0.00026	Cc1ccc([N+](=O)[O-])cc1S(=O)(=O)N(C)/N=C/c1cnc2ccc(C#N)cn12	
0.058		Cc1ccc([N+](=O)[O-])cc1S(=O)(=O)N(C)/N=C/c1cnc2ccc(Br)cn12.Cl	IC50 [3]: 0.069 µM; IC50 [4]: 0.04 µM; IC50 [5]: 0.039 µM; IC50 [6]: 0.1 µM; IC50 [7]: 0.051 µM; IC50 [8]: 0.019 µM; Activity [9]: 62%
0.12	0.006	Cc1ccc2ncc(/C=N/N(C)S(=O)(=O)c3cc([N+](=O)[O-])ccc3C)n2c1	
